ChEMBL document CHEMBL1147829, “4-(Aminoalkylamino)-3-benzimidazole-quinolinones as potent CHK-1 inhibitors” (Bioorg Med Chem Lett, 2006)
pEC50, pIC50: −log10 of the molar value. Calls of active or inactive are those of the source. The rule behind the calls is not given here.

tested on: MDA-MB-435; experiment: Cytotoxicity against human MDA-MB-435 cells; format: functional, cell-based
Summary of the method: (§1)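 MDA-MB-435 cells seeded at 5×10³ per well and allowed 4 h at 37 °C under 5% CO₂. They were then exposed to the agent alone or combined with camptothecin, with DMSO as vehicle control, for 48 h. MTS was developed 4 h and read at 490 nm with medium-only background subtracted. Percent was calculated relative to DMSO-treated cells.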

Row | SMILES | pEC50
1 | O=c1[nH]c2ccc(Cl)cc2c(N[C@@H]2CN3CCC2CC3)c1-c1nc2ccccc2[nH]1 | 7.10

molecular target: T1, Serine/threonine-protein kinase Chk1 (Homo sapiens, UniProt O14757); experiment: Inhibition of CHK1
T1 sequence (O14757 whole entry): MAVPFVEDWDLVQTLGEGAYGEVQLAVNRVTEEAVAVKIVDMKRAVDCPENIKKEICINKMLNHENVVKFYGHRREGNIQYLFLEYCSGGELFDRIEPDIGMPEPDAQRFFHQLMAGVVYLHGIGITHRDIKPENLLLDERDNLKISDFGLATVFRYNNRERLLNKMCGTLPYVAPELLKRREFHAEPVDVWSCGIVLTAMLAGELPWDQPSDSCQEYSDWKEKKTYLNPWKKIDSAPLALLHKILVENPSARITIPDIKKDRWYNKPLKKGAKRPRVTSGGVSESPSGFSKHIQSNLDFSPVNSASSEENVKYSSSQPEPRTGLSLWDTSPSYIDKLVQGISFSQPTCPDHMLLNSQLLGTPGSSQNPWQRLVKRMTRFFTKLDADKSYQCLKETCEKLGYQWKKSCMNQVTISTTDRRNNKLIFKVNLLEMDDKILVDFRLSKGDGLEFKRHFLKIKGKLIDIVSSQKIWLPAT

Row | SMILES | pIC50
2 | Oc1nc2ccc(Cl)cc2c(NC2CCCNC2)c1-c1nc2ccccc2[nH]1 (stereo unspecified) | 8.98
3 | Cc1ccc2nc(O)c(-c3nc4ccccc4[nH]3)c(N[C@@H]3CN4CCC3CC4)c2c1 | 9.46
4 | Cc1cccc2c(N[C@@H]3CN4CCC3CC4)c(-c3nc4ccccc4[nH]3)c(O)nc12 | 6.86
5 | O=c1[nH]c2ccc(Cl)c(Cl)c2c(N[C@@H]2CN3CCC2CC3)c1-c1nc2ccccc2[nH]1 | 7.66
6 | O=c1[nH]c2ccccc2c(O)c1-c1nc2ccccc2[nH]1 | 5.53
7 | Oc1nc2ccc(Cl)cc2c(N[C@H]2CCNC2)c1-c1nc2ccccc2[nH]1 | 9.30
8 | Cc1ccc2nc(O)c(-c3nc4ccccc4[nH]3)c(NC3CCNCC3)c2c1 | 8.48
9 | O=c1[nH]c2ccc(Cl)cc2c(N[C@@H]2CCNC2)c1-c1nc2ccccc2[nH]1 | 8.14
10 | O=c1[nH]c2ccc(Cl)cc2c(NC2CCNCC2)c1-c1nc2ccccc2[nH]1 | 8.48
11 | O=c1[nH]c2ccccc2c(N[C@H]2CN3CCC2CC3)c1-c1nc2ccccc2[nH]1 | 6.32
12 | O=c1[nH]c2ccccc2c(N[C@@H]2CN3CCC2CC3)c1-c1nc2ccccc2[nH]1 | 8.12
13 | Cc1ccc2[nH]c(=O)c(-c3nc4ccccc4[nH]3)c(NC3CCCNC3)c2c1 (stereo unspecified) | 8.85
14 | Nc1c(-c2nc3ccccc3[nH]2)c(=O)[nH]c2ccccc12 | 6.14
15 | CCN(CC)c1c(-c2nc3ccccc3[nH]2)c(=O)[nH]c2ccccc12 | < 4.52

tested on: MDA-MB-435; experiment: Cytotoxicity against human MDA-MB-435 cells in presence of camptothecin; format: functional, cell-based; summary of the method: as §1

Row | SMILES | Activity
16 | O=c1[nH]c2ccc(Cl)cc2c(N[C@@H]2CN3CCC2CC3)c1-c1nc2ccccc2[nH]1 | Active
